# KCNQ1 block – inhibitors of human KCNQ1 channel, primary screen, cell-based, thallium flux, high-throughput | CHO-K1 KCNQ1, FluxOR thallium flux fluorescence; stronger effect = higher value | hit rate 1.3% among 310,000 | B-score at 10 µM | Potassium voltage-gated channel subfamily KQT member 1 (Homo sapiens), P51787;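 active = compounds whose thallium flux B-score, printed positive for inhibition, exceeds three library SD while starting fluorescence stays within three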;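 note: channel opened by potassium depolarization with thallium stimulus after 20 min compound exposure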
# KCNK3 block – human KCNK3 channel inhibitors, primary screen, CHO cells, FluxOR thallium flux, B-score; B-score at 10 µM; FluxOR fluorescence; stronger effect = lower value; hit rate 0.84% among 340,000; AID 602410, 2012; Potassium channel subfamily K member 3 (Homo sapiens), O14649;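 active = B-score under library mean minus 4 SD, starting fluorescence ratio at most library mean plus 5 SD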;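 note: more negative B-score means stronger inhibition of thallium flux through KCNK3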
# KCNQ1 pot – potentiators or activators of KCNQ1 channel, primary screen, cell-based, thallium flux, high-throughput. CHO-K1 KCNQ1, thallium flux FluxOR fluorescence; stronger effect = higher value. B-score at 10 µM. hit rate 0.35% among 310,000. AID 2648, 2010;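 active = fluorescence ratio B-score, a plate-corrected score, at least three library SD, with initial intensity B-score within 5 SD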
#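 Material: CHO-K1 cells stably expressing KCNQ1. Medium: assay buffer for compound exposure, DMSO matched across wells. Reagent: K+/Tl+ depolarizing stimulus. Compound dosing: single-concentration screen. Times: 37 °C overnight plating, 90-min dark dye load, 20-min compound pretreatment. Technique: FluxOR Tl+ flux fluorescence.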
# hERG rescue – hERG rescue from dofetilide block, primary screen, cell-based, CHO-hERG, FluxOR thallium flux, dofetilide IC70 | hit rate 0.51% among 310,000 | Voltage-gated inwardly rectifying potassium channel KCNH2 (Homo sapiens), Q12809 | activation (rescue from dofetilide block), less the hit threshold, % at 10 µM | dofetilide IC70 present;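 active = activation above the mean of controls blocked by dofetilide plus 5 SD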;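 note: thallium influx through hERG after potassium depolarization seen as dye fluorescence rise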
# Target sequence (Q12809 whole entry, looked up): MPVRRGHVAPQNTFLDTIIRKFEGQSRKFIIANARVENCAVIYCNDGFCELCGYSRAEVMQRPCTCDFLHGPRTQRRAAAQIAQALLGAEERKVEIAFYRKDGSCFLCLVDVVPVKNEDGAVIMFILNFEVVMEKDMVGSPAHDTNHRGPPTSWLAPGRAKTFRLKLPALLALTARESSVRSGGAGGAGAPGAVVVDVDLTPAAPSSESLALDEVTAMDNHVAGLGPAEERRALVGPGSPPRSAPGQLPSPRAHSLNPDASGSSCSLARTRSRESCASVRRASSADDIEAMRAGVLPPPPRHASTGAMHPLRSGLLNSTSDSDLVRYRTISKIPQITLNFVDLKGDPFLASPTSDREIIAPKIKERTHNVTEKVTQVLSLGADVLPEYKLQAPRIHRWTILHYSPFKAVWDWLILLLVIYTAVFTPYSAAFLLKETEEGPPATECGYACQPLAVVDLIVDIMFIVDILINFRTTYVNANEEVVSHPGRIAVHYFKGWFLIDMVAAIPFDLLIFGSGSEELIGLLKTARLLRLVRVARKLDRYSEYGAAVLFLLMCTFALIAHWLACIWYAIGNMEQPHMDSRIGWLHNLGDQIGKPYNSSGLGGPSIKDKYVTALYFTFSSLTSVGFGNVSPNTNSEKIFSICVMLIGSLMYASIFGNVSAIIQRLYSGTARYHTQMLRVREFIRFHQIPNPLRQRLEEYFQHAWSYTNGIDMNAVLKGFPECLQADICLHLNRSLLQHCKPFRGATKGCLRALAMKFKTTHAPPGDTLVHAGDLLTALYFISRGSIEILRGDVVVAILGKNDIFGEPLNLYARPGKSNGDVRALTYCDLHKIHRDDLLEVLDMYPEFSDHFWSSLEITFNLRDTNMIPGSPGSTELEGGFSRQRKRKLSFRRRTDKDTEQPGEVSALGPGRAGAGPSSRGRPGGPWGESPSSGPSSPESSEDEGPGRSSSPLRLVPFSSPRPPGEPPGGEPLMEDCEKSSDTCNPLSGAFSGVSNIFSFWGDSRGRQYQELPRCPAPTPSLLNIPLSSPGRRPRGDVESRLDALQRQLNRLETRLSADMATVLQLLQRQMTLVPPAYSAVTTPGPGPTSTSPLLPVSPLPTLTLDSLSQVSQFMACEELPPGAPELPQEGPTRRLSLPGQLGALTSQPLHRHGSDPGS
# KCNK9 block – KCNK9 potassium channel inhibitors, primary screen, HEK293 cells, thallium flux; AID 488922, 2010; hit rate 1.2% among 310,000; FluxOR thallium flux fluorescence; stronger effect = lower value; B-score at 10 µM; Potassium channel subfamily K member 9 (Homo sapiens), Q9NPC2;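 active = ratio B-score over 3 SD below the library mean, with starting fluorescence within 5 SD of its mean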;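 note: negative B-score means less thallium flux so channel inhibition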
# KCNK9 inh conf – KCNK9 potassium channel inhibitors, confirmation, HEK293 cells, thallium flux, duplicate; shares compounds with KCNK9 block; FluxOR thallium flux fluorescence; inhibition, % at 10 µM; hit rate 43% among 4,900;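 active = thallium signal inhibited by more than 5 SD of the compound-free buffer control wells, on both duplicate plates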;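 note: 0% = assay buffer control wells without compound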
# Kir2-1 spec – mouse Kir2.1 channel inhibition, confirmation, selectivity assay for KCNK9 modulator project, cell-based, HEK293, thallium flux; inhibition, % at 10 µM; hit rate 4% among 4,900; shares compounds with KCNK9 block; AID 492993, 2010; Kir2.1 cells, FluxOR thallium flux fluorescence;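 active = thallium signal drop more than 5 SD beyond the mean of the no-compound control wells, seen in both duplicate plates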;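 note: signal is fluorescence rise after thallium addition divided by baseline fluorescence; plate controls were assay buffer only for no effect and full block by chlorpromazine control for full effect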
# KCNK9 uninduced – thallium flux in non-induced HEK293 cells, confirmation, counter-screen for KCNK9 inhibitor project, cell-based, second counter screen, non-induced KCNK9-HEK293 | shares compounds with KCNK9 block | FluxOR thallium flux | inhibition, % at 10 µM | hit rate 40% among 4,900 | AID 492997, 2010;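 active = thallium signal drop beyond 5 SD of the untreated control mean, on both duplicate plates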;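 note: plate controls were buffer only IC0 wells for no effect and SID17386958 at its maximal inhibitory level for full effect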
# The depositor's hits bear a star; i = inactive; . = no result shown. Rows were chosen to be rich in hits. Some 3.1% of all compounds tested hit in one or more screens of this group.
SMILES,KCNQ1 block,KCNK3 block,KCNQ1 pot,hERG rescue,KCNK9 block,KCNK9 inh conf,Kir2-1 spec,KCNK9 uninduced
Cc1ccc(CSc2ccc(S(=O)(=O)N3CCCC3)cn2)cc1,.,i,.,.,.,.,.,.
CCOC(=O)CNC(=O)CN1CCCN(S(=O)(=O)c2ccc(Br)s2)CC1,.,i,.,.,.,.,.,.
O=[N+]([O-])c1ccc(C2CCCC/C2=N/O)c([N+](=O)[O-])c1 (stereo not given),i,i,i,0.0,i,.,.,.
Cc1noc(C)c1NC(=O)N(C)C[C@H]1Oc2c(NS(=O)(=O)c3cn(C)cn3)cccc2C(=O)N([C@H](C)CO)C[C@@H]1C,.,i,.,.,.,.,.,.
CCn1c(=NC(=O)CSC(C)=O)sc2cc(OC)ccc21,i,i,i,-6.8,-13.8*,60.0%*,i,31.5%*
C/C(=N\NC(=O)c1nn(C)c(C)c1Br)c1ccc(NC(=O)C2CCCC2)cc1,i,i,i,-7.1,-12.1*,68.0%*,i,i
Cc1ccc(C)c(Cn2nnc3c(=O)[nH]c(C4CCCN(C(=O)C5CCCCC5)C4)nc32)c1 (stereo not given),i,i,i,-9.6,-17.6*,64.5%*,i,25.0%*
Cc1cc(C)cc(NC(=O)C(NCC2CCCO2)c2ccccc2)c1 (stereo not given),i,i,i,-6.5,i,.,.,.
S=c1nc(C2COc3ccccc3O2)[nH][nH]1 (stereo not given),i,i,i,-5.8,i,i,i,i
O=C(Nc1ccccc1Cc1ccccc1)c1oc2ccccc2c1COc1ccccc1,i,i,i,-4.5,-8.74*,51.0%*,i,31.0%*
Cc1cc([N+](=O)[O-])nn1CC(=O)N(C)C1CCCCC1,i,i,i,-2.9,i,.,.,.
O=C(NCc1cn(-c2ccccc2)nc1-c1ccccc1)c1cc([N+](=O)[O-])cc([N+](=O)[O-])c1,i,i,i,-5.4,i,.,.,.
CC(C(=O)N1CCc2ccccc21)N1CCN(c2cccc(C(F)(F)F)c2)CC1 (stereo not given),i,i,i,-9.5,i,i,i,i
CCOC(=O)c1ccccc1NS(=O)(=O)c1ccccc1F,i,i,i,-7.6,i,.,.,.
Cc1cc2ccc3ccccc3c2cc1CN(C)C,i,i,i,-2.5,i,i,66.0%*,i
COc1ccc(C(=O)Oc2ccc(=O)n(-c3ccccc3)n2)cc1,i,i,i,-13.2,i,.,.,.
CCOC(=O)c1c(N)c(C#N)cn1-c1ccccc1,i,i,i,-13.1,i,.,.,.
COc1ccc(N2CCN(C(=O)c3ccccc3)CC2)c([N+](=O)[O-])c1,i,i,i,-1.8,i,.,.,.
COc1cc(C(=O)Oc2ccccc2OC(=O)c2cc(OC)c(OC)c(OC)c2)cc(OC)c1OC,.,i,.,.,.,.,.,.
COc1cccc(C(c2cccc(OC)c2)c2ccccc2C(=O)O)c1,.,i,.,.,.,.,.,.
CCOc1ccc(N=C2SC(C(=O)Nc3ccccc3C#N)C(N)=C2C(=O)Nc2ccc(Cl)cc2)cc1 (stereo not given),i,i,i,-3.0,i,.,.,.
O=C(Cc1ccccc1)Nc1ccc(NC(=O)c2cccc(Cl)c2)cc1,i,i,i,-2.3,i,.,.,.
O=C(Nc1cccc(C(F)(F)F)c1)C1(c2ccccc2)CC1,i,i,i,-11.4,-11.8*,53.0%*,i,37.0%*
CC1CN(C(=O)c2ccccc2)c2ccccc2NC1=O (stereo not given),i,i,i,-1.2,i,.,.,.
CCOc1cc(NC(=O)Nc2ccc(F)cc2)c(OCC)cc1NC(=O)CC,i,i,i,-0.7,i,.,.,.
SMILES,KCNQ1 block,KCNK3 block,KCNQ1 pot,hERG rescue,KCNK9 block,KCNK9 inh conf,Kir2-1 spec,KCNK9 uninduced
CC(=O)c1ccc(N2CCN(C(=O)c3ccccc3SCC(=O)NCc3ccco3)CC2)c(F)c1,.,i,.,.,.,.,.,.
Clc1cccc(OCCN2CCN(CCOc3cccc(Cl)c3)CC2)c1,i,i,i,-23.3,i,i,i,i
C=CCNC(=O)c1c(CSc2ccc(Cl)cc2)noc1C(=O)NCc1ccccc1,i,i,i,-20.7,i,i,i,i
O=C(COC(=O)c1ccccc1O)NCc1ccc2c(c1)OCO2,.,i,.,.,.,.,.,.
CCc1cc(C(c2ccc(OC)c(OC)c2)N2CCOCC2)c(NC(=O)c2ccccc2)s1 (stereo not given),i,i,i,-13.4,i,i,i,i
O=C(Nc1cnn(Cc2ccc(F)cc2)c1)c1cnn2c(C(F)F)cc(-c3ccccc3)nc12,i,i,i,-10.3,-12.8*,50.0%*,i,36.0%*
O=C(/C=C/c1ccccc1)CC(=O)c1ccccc1,.,i,.,.,.,.,.,.
C/C(=N\NC(=S)NCCc1ccccc1)c1cccs1,i,i,i,3.5,i,i,i,i
CC1CC(C)CN(S(=O)(=O)c2ccc(Oc3ccc([N+](=O)[O-])cc3)cc2)C1 (stereo not given),i,i,i,-8.5,i,i,i,i
COc1ccc(Cl)cc1Nc1nc(-c2sc(NC(=O)CC(C)C)nc2C)cs1,i,i,i,-6.8,-13.1*,41.0%*,i,34.5%*
Cc1cc(SCC(=O)Nc2cccc(S(=O)(=O)N3CCOCC3)c2)nc2ccccc12,i,i,i,-11.0,i,.,.,.
CCCCn1c(SCC(=O)c2ccc(O)c(O)c2)nc2ccsc2c1=O,i,i,i,-19.7,-16.2*,40.0%*,i,i
CCCCCCCCNCCS(=O)(=O)NCc1ccccc1,.,i,.,.,.,.,.,.
